Assay results gathered from unrelated publications.
Each line is one published result; the experiments were not run side by side.

| SMILES | target or system | test | system | conditions | endpoint | result |
| --- | --- | --- | --- | --- | --- | --- |
| COc1cc(Nc2nccc(-c3cnn4nc(OC)ccc34)n2)cc(C(F)(F)F)c1 | EFM-192A | cell growth or viability, ATP luminescence |  |  | IC50 | > 3000 nM |
| COc1ccc([S+]([O-])c2ccc(C)cc2)c(OC)c1OC (stereo not shown) |  | tubulin polymerisation, inhibitor, absorbance |  | pH 6.6 | IC50 | > 40000 nM |
| Cc1cc(C)cc(COc2cc3c(cc2OCc2cc(C)cc(C)c2)[C@H]2C[C@](O)(Cc4cn(CCc5ccccc5)nn4)C[C@H](C)N2CC3)c1 | ASPC1 | cell growth or viability, MTT |  |  | IC50 | 794 nM |
| COc1ccc(Sc2ccc(C)cc2)c(OC)c1OC |  | tubulin polymerisation, inhibitor, absorbance |  | pH 6.6 | IC50 | > 40000 nM |
| COc1ccc(Cn2cc(C[C@@]3(O)C[C@@H]4c5cc(OCc6cc(C)cc(C)c6)c(OCc6cc(C)cc(C)c6)cc5CCN4[C@@H](C)C3)nn2)cc1 | ASPC1 | cell growth or viability, MTT |  |  | IC50 | 1280 nM |
| CC(C)C[C@H](NC(=O)[C@H](Cc1ccccc1)NC(=O)c1cnccn1)B(O)O | HCC827 | cell growth or viability, ATP luminescence |  |  | IC50 | 7.8 nM |
| Cc1cc(Nc2ncc(Cl)c(Nc3ccccc3S(=O)(=O)C(C)C)n2)c(OC(C)C)cc1C1CCNCC1 | KARPAS-299 | cell growth or viability, MTT |  | 0.00686 µg/mL, 72 h | inhibition | 13.2% |
| Cc1cc(C)cc(COc2cc3c(cc2OCc2cc(C)cc(C)c2)C2CC(O)(Cc4cn(CCOCCOCCOCCOc5ccc6c(c5)C(=O)N(C5CCC(=O)NC5=O)C6=O)nn4)CC(C)N2CC3)c1 (stereo not shown) | ASPC1 | cell growth or viability, MTT |  |  | IC50 | 1120 nM |
| COc1ccc(Sc2ccc(OC)c(OC)c2OC)cc1 |  | tubulin polymerisation, inhibitor, absorbance |  | pH 6.6 | IC50 | 16000 nM |
| C[C@@H]1[C@H](O)[C@@H](C)/C=C/C=C/C=C/C=C/C=C/C=C/C=C/[C@H](O[C@@H]2O[C@H](C)[C@@H](O)[C@H](N)[C@@H]2O)C[C@@H]2O[C@](O)(C[C@@H](O)C[C@@H](O)[C@H](O)CC[C@@H](O)C[C@@H](O)CC(=O)O[C@H]1C)C[C@H](O)[C@H]2C(=O)O | Cryptococcus neoformans | microbial growth | ATCC90113 |  | IC50 | 0.75 µg/mL |
